# Rows were chosen to be rich in hits. Some 2.6% of all compounds tested hit in one or more screens of this group.
# RAM inhibit – yeast RAM network inhibition; S. cerevisiae dse1pr::URA3 reporter, 5-FOA growth OD615, 2 d; analog-sensitive cbk1-as2 kinase mutant strain; inhibition, % at 50 µM; hit rate 1.8% among 190,000;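 active = inhibition above a set limit, 3 SD over mean compound inhibition, cut at about 8.4% in these data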;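 also: inhibition rescues growth on 5-FOA so higher OD means more RAM inhibition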
# BB579 growth dn – yeast BB579 growth reduction in restrictive medium; S. cerevisiae BB579 growth, OD615, 48 h; AID 804; hit rate 0.51% among 140,000; inhibition, % at 10 µM;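 active = inhibition above a set limit, 3 SD over the mean compound inhibition, cut at about 44% in these data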
#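 System: Saccharomyces cerevisiae DeaD strain BB579, replicative lifespan model yeast. Buffer or medium: restrictive glucose-based CSMM-D medium. Doses: one dose, 10 µM compound with 0.25% DMSO. Timing: 4 h preincubation and 48 h exposure at 30 °C. Detection: turbidity as optical density at 615 nm. Benchmarks: amphotericin B 10 µg/mL, positive.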
# Yeast lifespan up – yeast lifespan extension. hit rate 0.68% among 130,000. inhibition of the nicotinamide effect, % at 10 µM. S. cerevisiae growth with nicotinamide, OD615; deaD strain in restrictive glucose medium;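 active = inhibition above a set limit, placed 3 SD over the median of all compounds, cut at about 26% in these data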
#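 assay system = DeaD-strain S. cerevisiae | measured by = absorbance at 615 nm | probe or stimulus = nicotinamide 1.5 mM | buffer or medium = CSMM-D glucose medium, restrictive | times = 48 h at 30 °C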
# Hits are given with their value; – = inactive; · = no result shown.
SMILES,RAM inhibit,BB579 growth dn,Yeast lifespan up
COc1ccc(-n2c(C)cc(/C=C3/SC(=S)N(C)C3=O)c2C)cc1,–,–,–
CC/C(=N\NC(=O)CSc1ncccn1)c1ccc2c(c1)OCCO2,–,–,–
O=C(O)c1[nH]c2ccc(Cl)cc2c1CC(=O)N1CCN(c2ccccc2)CC1,11,–,–
Cc1onc(-c2ccccc2)c1C(=O)N/N=C/c1cccc(O)c1,–,–,–
O=C(O/N=C1\C(=O)N(c2ccccc2)c2ccccc21)C1CC1,–,·,·
Cc1c(NC(=O)COC(=O)CCC(=O)c2ccc(Cl)cc2)c(=O)n(-c2ccccc2)n1C,–,·,·
O=C(CSc1nnc2scc(-c3ccc(Cl)cc3)n12)NCc1ccc2c(c1)OCO2,–,–,–
C=CCn1c(=O)c(C(=O)Nc2ccccc2S(N)(=O)=O)c(O)c2ccccc21,–,·,·
O=C(c1cccs1)n1nc(-c2ccccc2)nc1NCc1ccc(F)cc1,8.6,–,–
O=C(/C=C/c1cccc([N+](=O)[O-])c1)N1CCN(c2ccccc2F)CC1,–,–,–
O=C(NCc1ccco1)c1cc2sccc2n1Cc1ccccc1,9.9,–,·
O=C1COc2ccc(C(=O)COC(=O)Cc3ccsc3)cc2N1,–,·,·
CCOC(=O)C1=C(C)N=c2s/c(=C\c3cccn3C)c(=O)n2C1c1cccc(OC)c1OC (stereo unspecified),–,–,–
Cc1ccc(-n2c(O)c(C=Nc3ccc4c(c3)OCO4)c3ccccc3c2=O)cc1C,10,–,–
C=CCNC(=S)N/N=C(\C)c1ccccn1,–,93,–
O=C(CCC1CCCC1)c1c(O)c2ccccc2oc1=O,–,–,32.5
Cc1ccc(S(=O)(=O)CCC(=O)NCc2ccco2)cc1,–,–,–
COc1ccccc1-c1nc2cc3ccccc3cc2nc1-c1ccccc1,11,–,–
Cc1nn(CC(=O)NCCCc2ccccc2)c(C)c1[N+](=O)[O-],–,·,·
CN(C)/N=C/c1c(O)ccc2ccccc12,–,–,–
Cc1cc(N2CCN(c3cccc(C)c3C)CC2)nc(-c2ccccc2)n1,–,66.6,·
CC(=O)OCCNc1cc(SC(C)C)c2nonc2c1[N+](=O)[O-],–,·,·
CCOC(=O)Cc1cnc(NC(=O)CSc2nc(N)cc(N)n2)s1,–,·,·
O=C(Nc1ccc(F)cc1)N1CCc2ccccc2C1,–,·,·
O=[N+]([O-])c1ccc(C=Nc2ccc(Cl)c([N+](=O)[O-])c2)s1,–,·,·
SMILES,RAM inhibit,BB579 growth dn,Yeast lifespan up
COC(=O)c1ccccc1NC(=O)c1ccc(COc2ccccc2)o1,9.6,–,–
O=c1cc(CSc2ccc(Cl)cc2)nc(-c2ccncc2)[nH]1,–,·,·
O=C(CN(c1cccc([N+](=O)[O-])c1)S(=O)(=O)c1ccccc1)NCc1ccccc1,–,–,–
CCn1ncc(Br)c1C(=O)Nc1ccc(C(=O)OC(C)C)cc1,–,–,–
Cc1ccccc1C(=O)NNC(=S)NC(=O)c1ccccc1,–,–,30.4
CC1=NNC(=O)/C1=C\c1cn(-c2ccccc2)nc1-c1cccs1,–,96,–
COc1ccc(/C=C2\N=C(SC)N(c3ccccc3OC)C2=O)cc1,8.4,·,·
O=C(Nc1ccc(SC(F)(F)F)cc1)c1ccccn1,–,·,·
CCC(=O)N1CCN(c2ccc(OC)cc2[N+](=O)[O-])CC1,–,–,–
O=C(OCc1ccc2c(c1)OCO2)c1ccc(S(=O)(=O)N2CCCC2)cc1,–,–,–
COc1ccc(NC(=O)Cn2c3ccccc3c3nc4n(c(=O)c32)CCS4)cc1,–,·,·
COc1ccc2c(c1)-c1nc(/N=C/c3c(O)ccc4ccccc34)sc1CC2,–,–,30
c1ccc2nc3c(nc2c1)[nH]c1ccccc13,–,76.9,·
O=C(NC(=S)Nc1ccc(Cc2ccncc2)cc1)c1ccc(F)cc1,–,·,·
Cc1ccc(NC(=O)COC(=O)c2ccc(OCc3c(C)noc3C)cc2)cc1S(=O)(=O)N1CCOCC1,11.1,–,–
Cc1cccc(OCCN2CSC(=S)N(C)C2)c1,–,67,–
O=C(CCC1CCCCC1)N1CCN(Cc2ccc3c(c2)OCO3)CC1,–,–,–
N#Cc1cc(-c2ccccc2)cnc1Sc1ccccc1,9.2,–,–
O=C(Nc1ccccc1O)/C(=C\c1ccccc1)NC(=O)c1ccccc1,–,·,·
O=c1cc(O)c2c(=O)n(C3CCCCC3)c3ccccc3c2o1,–,–,31
O=C(OCc1ccc2c(c1)OCO2)c1cccc(S(=O)(=O)N2CCCCC2)c1,8.6,–,–
Cc1ccsc1/C=c1\sc2ncnn2c1=O,–,–,–
N=c1n(CCN2CCCC2)c2ccccc2n1CC(O)c1ccc(Cl)c(Cl)c1 (stereo unspecified),–,·,·
Cc1cc(NC(=O)CSc2nnc(C)n2-c2ccccc2C)no1,–,·,·
CCc1ccc(OCC(=O)Nc2cc(S(=O)(=O)CC)ccc2O)cc1,–,–,–
SMILES,RAM inhibit,BB579 growth dn,Yeast lifespan up
COc1ccc(CNC(=O)c2coc(=O)c3ccccc23)c(OC)c1,–,·,·
O=c1[nH]ncn1-c1cccc(C(F)(F)F)c1,–,–,–
CC(Oc1ccc(Cl)cc1)c1ccc(C#N)c(=O)[nH]1 (stereo unspecified),–,·,·
O=C(NCc1ccccn1)NC12CC3CC(CC(C3)C1)C2,–,–,32
Cc1ccc(S(=O)(=O)Oc2ccc3c(c2)O/C(=C\c2cccnc2)C3=O)cc1,–,–,–
CCc1c(C(=O)Nc2cc(C)ccc2OC)[nH]c(C)c1C(C)=O,–,–,–
O=C(O)CC1SC(=Nc2ccccc2)N(c2ccccc2)C1=O (stereo unspecified),–,–,–
CCOC(=O)C(C)(C)N(Cc1ccc(C)cc1)S(=O)(=O)c1ccc(Cl)c([N+](=O)[O-])c1,9.8,–,–
COc1cc(C(=O)NCCCNc2nc3c(C)cc(C)cc3cc2C#N)cc(OC)c1OC,–,·,·
COc1cc(NC(=O)c2ccccc2Cl)ccc1NC(=O)c1cccs1,–,·,·
COc1cc(NC(=S)NC(=O)C(C)C)ccc1NC(=O)c1cc2ccccc2o1,9.5,·,·
Cc1nc([N+](=O)[O-])c(Sc2nc3ccc([N+](=O)[O-])cc3[nH]2)n1Cc1ccccc1,–,–,–
O=C1CC(=O)N(c2ccccc2)N1c1ccccc1,–,–,28
CC12CCC(C(=O)N3CCC(Cc4ccccc4)CC3)(C(=O)C1=O)C2(C)C (stereo unspecified),–,·,·
Cc1ccc(-n2c(C)cc(C(=O)COC(=O)C3=NNC(=O)CC3)c2C)cc1,–,–,–
Cc1cccc(OCCn2nc(C(=O)O)c3ccccc3c2=O)c1,–,–,–
Cc1ccc(-c2nc(-c3ccc(Cl)cc3)sc2CC(=O)O)c(C)c1,9.6,·,·
CCOCCCNS(=O)(=O)c1ccc(NC(=O)Cc2c(F)cccc2Cl)cc1,–,·,·
Cc1ccc(S(=O)(=O)CCNC(=O)Cc2ccc(Cl)cc2)cc1,–,·,·
O=C(c1ccccc1)C1CCc2occc2C1=O (stereo unspecified),–,–,–
CCn1c(=O)c2ccccc2n2c(SCC(=O)N3CCCc4ccccc43)nnc12,–,–,38.9
COc1cc(OC)cc(-c2nc(-c3ccc(Br)cc3)no2)c1,–,–,–
